Laboratory results from ChEMBL document CHEMBL2169857, “Synthesis of a potent photoreactive acidic γ-secretase modulator for target identification in cells” (Bioorg Med Chem, 2012).
The source made the active and inactive calls. The calls are words filed in the database; no cut-off is given here.

Columns and labels:
Type in all cases: cell-based
[1] = Modulation of gamma-secretase expressed in CHO cells co-expressing wild type APP and PS1 assessed as inhibition of amyloid beta-42 production sandwich ELISA
Method in brief: (§1)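 CHO cells stably overexpressing wild-type APP and PS1 incubated with compounds; Aβ42, Aβ40 and, for selected compounds, Aβ38 in cell-culture supernatants quantified by sandwich ELISA; IC50 derived for Aβ42.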

[2] = target: Presenilin-1 (Homo sapiens) (UniProt P49768); assay: Binding affinity to gamma-secretase catalytic subunit of PS1 expressed in N2a-APP cells at 0.2 uM followed by irradiated with UV light by Western blot analysis
Method in brief: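 N2a-ANPP cells stably overexpressing APP and all four γ-secretase subunits treated live with 0.2 μM biotinylated photoprobe or DMSO vehicle, irradiated with 350 nm UV; membranes prepared, labeled proteins affinity-purified on streptavidin beads, resolved by SDS gel and Western blotted with antibodies to the four γ-secretase subunits or APP.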

CHO = assay: Modulation of gamma-secretase expressed in CHO cells co-expressing wild type APP and PS1 assessed as increase of amyloid beta-38 production sandwich ELISA; method in brief: as §1

Row | IC50 [1] | Activity [2] | Structure (SMILES) | Activity (CHO)
1 | 50 nM |  | CC(C)C#C[C@H](c1ccc(C(F)(F)F)cc1)N1CC[C@@H](CC(=O)O)C[C@H]1c1ccc(C(F)(F)F)cc1 | 
2 | 300 nM |  | CC(C)C#C[C@@H](c1ccc(Cl)cc1)N1CC[C@H](CC(=O)O)C[C@@H]1c1ccc(C(F)(F)F)cc1 | 
3 | 1000 nM |  | O=C(O)CC1CCN(C(C#CCCCCOC(=O)CCCC[C@@H]2SC[C@@H]3NC(=O)N[C@@H]32)c2ccc(C(F)(F)F)cc2)C(c2ccc(C(F)(F)F)cc2)C1 (mixture of isomers) | 
4 | 1000 nM |  | COc1cc(C(C#CC(C)C)N2CCC(CC(=O)O)CC2c2ccc(C(F)(F)F)cc2)ccc1-n1cnc(C)c1 (racemic) | 
5 |  | Active | COC(=O)CC1CCN(C(C#CCCCCNC(=O)CCCC[C@@H]2SC[C@@H]3NC(=O)N[C@@H]32)c2ccc(C3(C(F)(F)F)N=N3)cc2)C(c2ccc(C(F)(F)F)cc2)C1 (mixture of isomers) | 
6 | 190 nM |  | CC(C)C#CC(c1ccc(C2(C(F)(F)F)N=N2)cc1)N1CCC(CC(=O)O)CC1c1ccc(C(F)(F)F)cc1 (racemic) | 
7 | 2200 nM |  | O=C(O)CC1CCN(C(C#CCCCCNC(=O)CCCC[C@@H]2SC[C@@H]3NC(=O)N[C@@H]32)c2ccc(C3(C(F)(F)F)N=N3)cc2)C(c2ccc(C(F)(F)F)cc2)C1 (mixture of isomers) | 
8 | 30 nM |  | CC(C)/C=C\[C@H](c1ccc(Cl)cc1)N1CC[C@@H](CC(=O)O)C[C@H]1c1ccc(C(F)(F)F)cc1 | 
9 | 500 nM | Active | O=C(O)CC1CCN(C(C#CCCCCOC(=O)CCCC[C@@H]2SC[C@@H]3NC(=O)N[C@@H]32)c2ccc(C3(C(F)(F)F)N=N3)cc2)C(c2ccc(C(F)(F)F)cc2)C1 (mixture of isomers) | 
10 | 350 nM |  | CC(C)C#C[C@@H](c1ccc(C(F)(F)F)cc1)N1CC[C@H](CC(=O)O)C[C@@H]1c1ccc(C(F)(F)F)cc1 | 
11 | 68 nM |  | CC(C)CC[C@H](c1ccc(Cl)cc1)N1CC[C@@H](CC(=O)O)C[C@H]1c1ccc(C(F)(F)F)cc1 | 
12 | 616 nM |  | CC(C)/C=C\[C@@H](c1ccc(Cl)cc1)N1CC[C@H](CC(=O)O)C[C@@H]1c1ccc(C(F)(F)F)cc1 | 
13 | 87 nM |  | CC(C)C#C[C@H](c1ccc(Cl)cc1)N1CC[C@@H](CC(=O)O)C[C@H]1c1ccc(C(F)(F)F)cc1 | Active
14 | 2000 nM |  | O=C(O)CC1CCN(C(C#CCCCCO)c2ccc(C3(C(F)(F)F)N=N3)cc2)C(c2ccc(C(F)(F)F)cc2)C1 (racemic) | 
